# According to ChEMBL document CHEMBL2169854, “New insight into the central benzodiazepine receptor-ligand interactions: design, synthesis, biological evaluation, and molecular modeling of 3-substituted 6-phenyl-4H-imidazo[1,5-a][1,4]benzodiazepines and related compounds” (J Med Chem, 2011):
# Activity calls are given as the source filed them. The rule behind the calls is not given here.
# What was measured:
# [1] = target: T1, GABA A receptor alpha-1/beta-1/gamma-2 (Homo sapiens) (UniProt P14867+P18507+P18505); experiment: (§1) Antagonist at human recombinant GABA-A alpha1beta1gamma2L receptor expressed in Xenopus laevis oocytes assessed as blockade of diazepam-induced potentiation of GABA-induced chloride current at 10 uM incubated 60 seconds before addition of GABA measured after 30 seconds at holding potential -70 mV by two-microelectrode voltage clamp technique; type: functional, cell-based; conditions: Oocyte
# Oocyte [2] = experiment: (§2) Modulation of human recombinant GABA-A alpha5beta2gamma2L receptor expressed in Xenopus laevis oocytes assessed as effect on GABA-induced chloride current at 1 uM incubated 60 seconds before addition of GABA measured after 30 seconds at holding potential -70 mV by two-microelectrode voltage clamp technique relative to control; type: cell-based
# [3] = target: T1, GABA A receptor alpha-1/beta-1/gamma-2 (Homo sapiens); experiment: as §2, with “alpha1beta1gamma2L” for “alpha5beta2gamma2L”, “10” for “1”; type: cell-based; conditions: Oocyte
# [4] = target: T2, GABA-A receptor; alpha-1/beta-2/gamma-2 (Homo sapiens) (UniProt P14867+P47870+P18507); experiment: as §2, with “alpha1beta2gamma2L” for “alpha5beta2gamma2L”, “10” for “1”; type: cell-based; conditions: Oocyte
# [5] = target: T3, GABA A receptor alpha-2/beta-2/gamma-2 (Homo sapiens, UniProt P18507+P47869+P47870); experiment: Displacement of [3H]flumazenil from human recombinant GABA-A alpha2beta2gamma2L receptor expressed in HEK293 cells; type: cell-based
# T3 sequence (P47870 whole entry): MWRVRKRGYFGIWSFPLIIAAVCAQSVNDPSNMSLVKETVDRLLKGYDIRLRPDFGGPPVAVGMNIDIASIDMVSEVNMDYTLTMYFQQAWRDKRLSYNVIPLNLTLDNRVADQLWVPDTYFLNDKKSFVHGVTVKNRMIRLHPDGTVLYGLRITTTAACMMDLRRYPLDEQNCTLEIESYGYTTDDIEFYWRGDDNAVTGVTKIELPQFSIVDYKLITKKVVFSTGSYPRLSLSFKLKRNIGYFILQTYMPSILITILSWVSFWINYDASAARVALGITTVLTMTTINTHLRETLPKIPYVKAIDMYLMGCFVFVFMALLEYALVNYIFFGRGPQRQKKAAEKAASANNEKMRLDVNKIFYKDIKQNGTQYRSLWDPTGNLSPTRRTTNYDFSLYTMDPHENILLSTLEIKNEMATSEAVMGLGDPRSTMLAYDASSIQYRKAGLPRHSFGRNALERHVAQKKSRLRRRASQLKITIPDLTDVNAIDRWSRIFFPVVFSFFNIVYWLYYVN
# T3 sequence (P18507 whole entry): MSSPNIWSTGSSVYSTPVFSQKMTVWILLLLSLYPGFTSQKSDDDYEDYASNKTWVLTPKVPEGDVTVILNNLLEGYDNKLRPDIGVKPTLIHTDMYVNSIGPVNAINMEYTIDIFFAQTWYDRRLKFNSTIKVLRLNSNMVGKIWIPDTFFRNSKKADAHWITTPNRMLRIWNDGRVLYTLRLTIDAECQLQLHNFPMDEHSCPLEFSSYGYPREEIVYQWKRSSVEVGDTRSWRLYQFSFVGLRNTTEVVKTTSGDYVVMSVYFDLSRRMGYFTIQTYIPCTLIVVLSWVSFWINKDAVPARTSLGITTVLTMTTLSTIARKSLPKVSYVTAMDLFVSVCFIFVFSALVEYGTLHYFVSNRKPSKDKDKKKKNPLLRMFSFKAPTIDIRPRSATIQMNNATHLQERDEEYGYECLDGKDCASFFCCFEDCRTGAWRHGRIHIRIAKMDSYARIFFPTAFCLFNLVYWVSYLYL
# T3 sequence (P47869 whole entry): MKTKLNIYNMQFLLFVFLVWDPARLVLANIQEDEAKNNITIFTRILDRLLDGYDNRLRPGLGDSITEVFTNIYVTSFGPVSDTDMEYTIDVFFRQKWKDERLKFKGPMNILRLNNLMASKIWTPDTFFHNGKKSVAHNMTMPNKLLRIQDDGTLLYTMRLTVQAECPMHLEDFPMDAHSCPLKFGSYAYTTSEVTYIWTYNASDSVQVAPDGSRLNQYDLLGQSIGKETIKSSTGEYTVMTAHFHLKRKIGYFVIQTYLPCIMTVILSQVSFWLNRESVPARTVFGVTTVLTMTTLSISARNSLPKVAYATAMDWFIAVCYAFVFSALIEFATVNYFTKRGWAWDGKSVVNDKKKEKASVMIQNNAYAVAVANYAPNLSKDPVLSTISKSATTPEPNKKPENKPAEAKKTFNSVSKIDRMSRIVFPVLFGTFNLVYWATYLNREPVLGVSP
# Summary of the method: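 Membranes came from stably transfected HEK293 lines expressing α2β2γ2 or α5β3γ2, grown in MEM/EBSS with 10% FCS at 37 C, and were resuspended in 10 mM potassium phosphate pH 7.4 with 100 mM KCl. […] At least six concentrations were tested, DMSO ≤1%. Ki was obtained by Cheng–Prusoff from n = 3 experiments run in triplicate.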
# [6] = target: T1, GABA A receptor alpha-1/beta-1/gamma-2 (Homo sapiens); experiment: as §2, with “alpha1beta1gamma2L” for “alpha5beta2gamma2L”; type: cell-based; conditions: Oocyte
# [7] = Displacement of [3H]flumazenil from central benzodiazepine receptor in human cortical membrane after 90 mins by beta liquid scintillation counting; type: cell membranes
# Homo sapiens = species on record: Homo sapiens; experiment: Ratio of Ki for central benzodiazepine receptor in human cortical membrane to Ki for central benzodiazepine receptor in human cortical membrane in presence of 50 uM GABA; type: cell membranes
# [8] = Displacement of [3H]flumazenil from central benzodiazepine receptor in bovine cortical membrane after 90 mins by beta liquid scintillation counting; type: cell membranes, Bos taurus
# Summary of the method: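 At least six concentrations spanning 3 log units were tested in 2% DMSO. Ki was obtained by Cheng–Prusoff (Kd 0.85 nM bovine, 0.91 nM human), mean of three determinations.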
# Bos taurus = species on record: Bos taurus; experiment: Ratio of Ki for central benzodiazepine receptor in bovine cortical membrane to Ki for central benzodiazepine receptor in bovine cortical membrane in presence of 50 uM GABA; type: cell membranes
# Oocyte [9] = experiment: as §2, with “10” for “1”; type: cell-based
# [10] = target: T2, GABA-A receptor; alpha-1/beta-2/gamma-2 (Homo sapiens); experiment: as §2, with “alpha1beta2gamma2L” for “alpha5beta2gamma2L”; type: cell-based; conditions: Oocyte
# [11] = target: T2, GABA-A receptor; alpha-1/beta-2/gamma-2 (Homo sapiens); experiment: as §1, with “alpha1beta2gamma2L” for “alpha1beta1gamma2L”; type: functional, cell-based; conditions: Oocyte
# Summary of the method: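 Oocytes expressing human α1β2γ2L, α2β1γ2L or α5β2γ2L receptors were clamped at −70 mV. Compound at 10 μM was tested against the enhancement of the GABA EC10 response by 1.0 μM diazepam, with 60 s preapplication and 30 s coapplication. The response was expressed as percent potentiation, from 2–3 oocytes.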
Structure (SMILES),Activity [1],Activity (Oocyte [2]) [%],Activity [3] [%],Activity [4] [%],Ki [5] [nM],Activity [6] [%],Ki [7] [nM],Ratio Ki (Homo sapiens),Ki [8] [nM],Ratio Ki (Bos taurus),Activity (Oocyte [9]) [%],Activity [10] [%],Activity [11]
CCOC(=O)c1ncn2c1CN=C(c1ccc(F)cc1)c1cc(F)ccc1-2,Active,-1,6.5,12,60,-7.5,22.3,1.05,10.9,1,-16,-13,Active
CCOC(=O)c1ncn2c1CN=C(c1ccc(C)cc1)c1ccccc1-2,Active,-4,8.3,-4,105,0,18.5,1.1,11.4,0.97,-22,8,Active
